Measurements reported in ChEMBL document CHEMBL1124739, “Selective class III antiarrhythmic agents. 1 Bis(arylalkyl)amines” (J Med Chem, 1990).
Several values for one entry are separate records, joined by “and”; a condition that tells them apart may be missing. Equal entries are not always repeated.

How the values were obtained:
Cavia porcellus [1] = organism: Cavia porcellus; assay: The degree of cardiac depression produced by a concentration of 10 E-4 M was determined in guinea pig; type: functional
Outline: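 Cardiac depression was measured at 10⁻⁴ M in the isolated guinea pig left atrial preparation and taken as an index of class I activity.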

Cavia porcellus [2] = organism: Cavia porcellus; assay: Concentration required to prolong the effective refractory period (ERP) by 25% in isolated guinea pig left atria; type: functional
Outline: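 Isolated guinea pig left atria were studied by the extrastimulus technique. The molar concentration raising ERP by 25% (ED25) was determined. Values are the mean of two similar determinations, ±4%.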

[3] = Oral bioavailability in dog; type: ADME, organism-based, Canis lupus familiaris; conditions: in vivo
[4] = Oral bioavailability in man; type: ADME, organism-based; conditions: human, in vivo
[5] = Distribution coefficient at pH 7.4; type: physicochemical; conditions: octanol/water
Cavia porcellus [6] = organism: Cavia porcellus; assay: Action potential duration (APD90) repolarization in guinea pig right papillary muscle was determined at concentration 10E-6 M; type: functional, Muscle tissue
Outline: (§1)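 Isolated guinea pig right papillary muscle exposed to the concentration given in each line. Action potential duration was read at 50% and 90% repolarization, and phase 0 maximum rate of depolarization (MRD) was also recorded. Values are means ± SD of 30 or 31 observations from three preparations, compared with control by t test.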

Cavia porcellus [7] = organism: Cavia porcellus; assay: Action potential duration (APD90) repolarization in guinea pig right papillary muscle was determined at concentration 5 x 10E-8 M; type: functional, Muscle tissue; outline: as §1
Cavia porcellus [8] = organism: Cavia porcellus; assay: Action potential duration (APD90) repolarization in guinea pig right papillary muscle was determined at concentration 5 x 10E-9 M; type: functional, Muscle tissue; outline: as §1
Cavia porcellus [9] = organism: Cavia porcellus; assay: Action potential duration (APD50) repolarization in guinea pig right papillary muscle was determined at concentration 10E-6 M; type: functional, Muscle tissue; outline: as §1
Cavia porcellus [10] = organism: Cavia porcellus; assay: Action potential duration (APD50) repolarization in guinea pig right papillary muscle was determined at concentration 5 x 10E-8 M; type: functional, Muscle tissue; outline: as §1
Cavia porcellus [11] = organism: Cavia porcellus; assay: Action potential duration (APD50) repolarization in guinea pig right papillary muscle was determined at concentration 5 x 10E-9 M; type: functional, Muscle tissue; outline: as §1
Cavia porcellus [12] = organism: Cavia porcellus; assay: Maximum rate of depolarization (MRD) during phase 0 in guinea pig right papillary muscle was determined at concentration 5 x 10E-8 M; type: functional, Muscle tissue; outline: as §1
Cavia porcellus [13] = organism: Cavia porcellus; assay: Maximum rate of depolarization (MRD) during phase 0 in guinea pig right papillary muscle was determined at concentration 5 x 10E-9 M; type: functional, Muscle tissue; outline: as §1
Cavia porcellus [14] = organism: Cavia porcellus; assay: Maximum rate of depolarization (MRD) during phase 0 in guinea pig right papillary muscle was determined at concentration 10E-6 M; type: functional, Muscle tissue; outline: as §1
Cavia porcellus [15] = organism: Cavia porcellus; assay: Maximum rate of depolarization (MRD) during phase 0 in guinea pig right papillary muscle was determined at concentration 2 x 10E-5 M; type: functional, Muscle tissue; outline: as §1
Cavia porcellus [16] = organism: Cavia porcellus; assay: Action potential duration (APD50) repolarization in guinea pig right papillary muscle was determined at concentration 2 x 10E-5 M; type: functional, Muscle tissue; outline: as §1

SMILES | Cardiac depression (Cavia porcellus [1]) | ED25 (Cavia porcellus [2]) | also measured
CN(CCOc1ccc(CC(N)=O)cc1)CCc1ccc(NS(C)(=O)=O)cc1 | 7% | 10 µM | –
COC(=O)c1ccc(OCCN(C)CCc2ccc(NS(C)(=O)=O)cc2)cc1 | 47% | 4.1 µM | –
CN(CCOc1ccc(C(N)=O)cc1)CCc1ccc(NS(C)(=O)=O)cc1 | 7% | 1.5 µM | –
CN(CCSc1ccc(NS(C)(=O)=O)cc1)CCc1ccc(NS(C)(=O)=O)cc1 | 21% | 0.3 µM | –
CN(CCCCc1ccc(NS(C)(=O)=O)cc1)CCc1ccc(NS(C)(=O)=O)cc1 | 32% | 67 µM | –
CN(CCOc1cccc(C(N)=O)c1)CCc1ccc(NS(C)(=O)=O)cc1 | 3% | 0.82 µM | –
CN(CCOC(c1ccccc1)c1ccc(NS(C)(=O)=O)cc1)CCc1ccc(NS(C)(=O)=O)cc1 (configuration not stated) | 35% | 12 µM | –
CN(CCOc1cccc(NS(C)(=O)=O)c1)CCc1ccc(NS(C)(=O)=O)cc1 | 9% | 3 µM | –
CN(CCCc1ccc(NS(C)(=O)=O)cc1)CCc1ccc(NS(C)(=O)=O)cc1 | 23% | 2.7 µM | –
CN(CCOc1ccc(S(N)(=O)=O)cc1)CCc1ccc(NS(C)(=O)=O)cc1 | 7% | 2.2 µM | –
CCN(CC)C(=O)c1ccc(OCCN(C)CCc2ccc(NS(C)(=O)=O)cc2)cc1 | 9% | 32 µM | –
CN(CCOc1ccc(NS(C)(=O)=O)cc1Cl)CCc1ccc(NS(C)(=O)=O)cc1 | 16% | 18 µM | –
CN(CCc1ccc(NS(C)(=O)=O)cc1)CCc1ccc(NS(C)(=O)=O)cc1 | 20% | 2 µM | –
Cc1ccc(NS(C)(=O)=O)c(OCCN(C)CCc2ccc(NS(C)(=O)=O)cc2)c1.Cl | 24% | 17 µM | –
CN(CCCCOc1ccc(NS(C)(=O)=O)cc1)CCc1ccc(NS(C)(=O)=O)cc1.Cl | 23% | 40 µM | –
Cc1ccc(OCCN(C)CCc2ccc(NS(C)(=O)=O)cc2)c(C(N)=O)c1.Cl | 22% | 1 µM | –
CNC(=O)Nc1ccc(OCCN(C)CCc2ccc(NS(C)(=O)=O)cc2)cc1.Cl | 0% | 70 µM | –
CN(CCOc1ccccc1NS(C)(=O)=O)CCc1ccc(NS(C)(=O)=O)cc1.Cl | 19% | 2.5 µM | –
CN(CCOc1ccc(C(F)(F)F)cc1)CCc1ccc(NS(C)(=O)=O)cc1.Cl | 30% | 90 µM | –
CNC(=O)c1ccc(OCCN(C)CCc2ccc(NS(C)(=O)=O)cc2)cc1.Cl | 5% | 1.5 µM | –
CN(CCCOc1ccc(NS(C)(=O)=O)cc1)CCc1ccc(NS(C)(=O)=O)cc1.Cl | 44% | 20 µM | –
CN(CCOc1ccc(C(=O)N2CCOCC2)cc1)CCc1ccc(NS(C)(=O)=O)cc1.Cl | 15% | 20 µM | –
CN(CCOc1ccc(NS(C)(=O)=O)cc1)CCc1ccc(NS(C)(=O)=O)cc1 [DOFETILIDE] | 0% | 0.13 µM | bioavailability [3]: 72%; bioavailability [4]: 100%; logD [5]: 0.96; APD90 (Cavia porcellus [6]): 288 ms; APD90 (Cavia porcellus [7]): 246 ms; APD90 (Cavia porcellus [8]): <209 ms and <273 ms; APD50 (Cavia porcellus [9]): 223 ms; APD50 (Cavia porcellus [10]): 197 ms; APD50 (Cavia porcellus [11]): 170 ms; MRD (Cavia porcellus [12]): 273 V s-1; MRD (Cavia porcellus [13]): 261 V s-1; MRD (Cavia porcellus [14]): 269 V s-1; MRD (Cavia porcellus [15]): 273 V s-1; APD50 (Cavia porcellus [16]): 209 ms
CC(C)NCC(O)c1ccc(NS(C)(=O)=O)cc1 (configuration not stated) [SOTALOL] | 5% | 200 µM | –
